Assay [1] concerns the target Serine/threonine-protein kinase 24 (Homo sapiens) (UniProt Q9Y6E0). Kind of assay: Competitive binding affinity to MST3 (unknown origin) at 10 uM in presence of ATP relative to control.
The target in assay [2] is T1, Serine/threonine-protein kinase STK11 (Homo sapiens) (UniProt Q15831).
T1 sequence (whole entry): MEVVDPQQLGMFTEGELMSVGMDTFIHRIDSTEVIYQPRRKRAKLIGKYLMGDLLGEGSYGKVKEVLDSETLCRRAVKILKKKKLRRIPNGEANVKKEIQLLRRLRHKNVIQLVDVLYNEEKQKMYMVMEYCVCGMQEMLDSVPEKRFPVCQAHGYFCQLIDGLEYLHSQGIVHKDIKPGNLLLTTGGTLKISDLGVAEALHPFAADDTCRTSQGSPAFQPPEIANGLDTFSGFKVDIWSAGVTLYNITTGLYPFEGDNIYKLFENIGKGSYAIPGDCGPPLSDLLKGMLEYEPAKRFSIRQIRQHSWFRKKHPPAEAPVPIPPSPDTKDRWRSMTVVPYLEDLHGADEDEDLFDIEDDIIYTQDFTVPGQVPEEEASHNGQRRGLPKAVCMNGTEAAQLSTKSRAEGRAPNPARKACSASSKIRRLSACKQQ
Kind of assay: Competitive binding affinity to LKB1 (unknown origin) at 10 uM in presence of ATP relative to control. The procedure, abridged:
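In vitro ATP-site competition binding assay, part of profiling against a diverse panel of 128 kinases. Each compound was tested at a single concentration of 10 µM. Kinome selectivity was summarized as S15 selectivity scores.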

Assay [3] deals with Mast/stem cell growth factor receptor Kit (Homo sapiens), P10721 [V559D,T670I]. The experiment in a line: Competitive binding affinity to KIT V559D/T670I double mutant (unknown origin) at 10 uM in presence of ATP relative to control.
Sequence of Mast/stem cell growth factor receptor Kit (Homo sapiens), P10721 [V559D,T670I] (P10721 whole entry V559D/T670I): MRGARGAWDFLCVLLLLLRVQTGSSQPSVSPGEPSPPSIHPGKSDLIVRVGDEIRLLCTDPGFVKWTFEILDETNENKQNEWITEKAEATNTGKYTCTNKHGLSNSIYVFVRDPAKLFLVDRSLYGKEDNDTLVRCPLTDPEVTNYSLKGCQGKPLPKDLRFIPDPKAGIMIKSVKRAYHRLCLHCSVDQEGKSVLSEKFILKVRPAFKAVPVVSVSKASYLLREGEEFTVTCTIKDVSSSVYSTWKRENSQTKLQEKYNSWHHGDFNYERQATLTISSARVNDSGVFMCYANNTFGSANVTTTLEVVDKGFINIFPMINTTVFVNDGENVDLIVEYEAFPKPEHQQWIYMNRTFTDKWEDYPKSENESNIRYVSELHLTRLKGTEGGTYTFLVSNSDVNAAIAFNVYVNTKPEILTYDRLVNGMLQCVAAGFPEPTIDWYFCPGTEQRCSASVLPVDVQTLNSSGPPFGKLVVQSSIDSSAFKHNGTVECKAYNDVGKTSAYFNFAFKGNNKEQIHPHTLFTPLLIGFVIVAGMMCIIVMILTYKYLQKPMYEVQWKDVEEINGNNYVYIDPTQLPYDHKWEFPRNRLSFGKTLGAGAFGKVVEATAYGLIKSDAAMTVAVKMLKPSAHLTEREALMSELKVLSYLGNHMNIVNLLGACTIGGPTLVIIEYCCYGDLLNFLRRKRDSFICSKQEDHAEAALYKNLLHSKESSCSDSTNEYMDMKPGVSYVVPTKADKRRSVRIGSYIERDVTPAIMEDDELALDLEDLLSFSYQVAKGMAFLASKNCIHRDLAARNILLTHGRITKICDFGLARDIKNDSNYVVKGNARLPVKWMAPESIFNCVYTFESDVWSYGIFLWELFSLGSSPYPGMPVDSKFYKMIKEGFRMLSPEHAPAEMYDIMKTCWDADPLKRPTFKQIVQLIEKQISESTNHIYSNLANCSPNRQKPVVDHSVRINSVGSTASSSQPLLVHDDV
In assay [4] the target is Serine/threonine-protein kinase 25 (Homo sapiens) (UniProt O00506). The experiment in a line: Competitive binding affinity to YSK1 (unknown origin) at 10 uM in presence of ATP relative to control.
Sequence of Serine/threonine-protein kinase 25 (Homo sapiens) (O00506 whole entry, looked up): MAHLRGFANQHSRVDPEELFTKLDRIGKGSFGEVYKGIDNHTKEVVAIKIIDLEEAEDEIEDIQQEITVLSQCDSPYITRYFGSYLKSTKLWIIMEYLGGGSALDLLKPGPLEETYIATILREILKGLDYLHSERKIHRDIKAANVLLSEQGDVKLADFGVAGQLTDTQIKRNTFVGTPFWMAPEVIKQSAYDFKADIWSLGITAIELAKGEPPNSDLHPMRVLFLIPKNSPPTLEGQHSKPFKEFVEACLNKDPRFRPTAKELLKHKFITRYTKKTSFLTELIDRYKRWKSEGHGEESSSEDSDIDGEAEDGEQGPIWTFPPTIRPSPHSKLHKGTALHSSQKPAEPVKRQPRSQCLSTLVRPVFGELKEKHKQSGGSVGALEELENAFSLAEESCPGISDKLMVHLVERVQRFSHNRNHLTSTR
Another assay is filed under the species Homo sapiens. The experiment in a line: Competitive binding affinity to EGFR L747 to T751 deletion mutant, Sins mutant (unknown origin) at 10 uM in presence of ATP relative to control.
Assay [5] addresses T2, Tyrosine-protein kinase Tec (Homo sapiens) (UniProt P42680).
T2 sequence (whole entry): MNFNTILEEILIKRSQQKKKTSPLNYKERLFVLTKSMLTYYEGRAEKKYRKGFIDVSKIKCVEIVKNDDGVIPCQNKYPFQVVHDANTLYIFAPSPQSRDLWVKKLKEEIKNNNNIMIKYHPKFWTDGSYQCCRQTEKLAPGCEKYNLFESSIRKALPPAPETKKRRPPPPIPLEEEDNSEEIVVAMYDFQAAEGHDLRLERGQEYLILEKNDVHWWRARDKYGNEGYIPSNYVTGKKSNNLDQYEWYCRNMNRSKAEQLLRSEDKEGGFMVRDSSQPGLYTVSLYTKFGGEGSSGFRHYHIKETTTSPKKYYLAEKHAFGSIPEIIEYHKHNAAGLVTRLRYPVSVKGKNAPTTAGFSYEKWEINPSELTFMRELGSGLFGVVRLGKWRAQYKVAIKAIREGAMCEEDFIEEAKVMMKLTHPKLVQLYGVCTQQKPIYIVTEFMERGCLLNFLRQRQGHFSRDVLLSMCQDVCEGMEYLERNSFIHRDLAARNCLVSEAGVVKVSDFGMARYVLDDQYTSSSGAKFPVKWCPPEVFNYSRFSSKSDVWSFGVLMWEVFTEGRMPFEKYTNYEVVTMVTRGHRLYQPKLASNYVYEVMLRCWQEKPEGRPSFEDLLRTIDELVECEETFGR
The experiment in a line: Competitive binding affinity to TEC (unknown origin) at 10 uM in presence of ATP relative to control.

Assay [6] has as its target T3, Serine/threonine-protein kinase RIO3 (Homo sapiens) (UniProt O14730).
T3 sequence (whole entry): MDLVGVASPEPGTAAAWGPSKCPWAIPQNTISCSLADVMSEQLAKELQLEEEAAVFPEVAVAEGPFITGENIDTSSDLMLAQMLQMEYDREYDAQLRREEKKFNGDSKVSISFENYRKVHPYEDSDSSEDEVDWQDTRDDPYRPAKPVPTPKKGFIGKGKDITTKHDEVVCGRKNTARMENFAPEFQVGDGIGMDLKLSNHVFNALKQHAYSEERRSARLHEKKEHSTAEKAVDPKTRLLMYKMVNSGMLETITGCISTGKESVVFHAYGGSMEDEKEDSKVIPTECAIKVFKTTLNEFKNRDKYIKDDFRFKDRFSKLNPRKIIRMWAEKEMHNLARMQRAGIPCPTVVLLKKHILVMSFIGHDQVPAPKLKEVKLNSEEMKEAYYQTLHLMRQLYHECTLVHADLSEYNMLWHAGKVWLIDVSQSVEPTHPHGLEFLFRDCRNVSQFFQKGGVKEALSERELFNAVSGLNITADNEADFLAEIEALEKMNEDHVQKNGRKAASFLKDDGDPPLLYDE
Kind of assay: Competitive binding affinity to RIOK3 (unknown origin) at 10 uM in presence of ATP relative to control.

Assay [7] addresses T4, cGMP-dependent protein kinase 2 (Homo sapiens) (UniProt Q13237).
T4 sequence (whole entry): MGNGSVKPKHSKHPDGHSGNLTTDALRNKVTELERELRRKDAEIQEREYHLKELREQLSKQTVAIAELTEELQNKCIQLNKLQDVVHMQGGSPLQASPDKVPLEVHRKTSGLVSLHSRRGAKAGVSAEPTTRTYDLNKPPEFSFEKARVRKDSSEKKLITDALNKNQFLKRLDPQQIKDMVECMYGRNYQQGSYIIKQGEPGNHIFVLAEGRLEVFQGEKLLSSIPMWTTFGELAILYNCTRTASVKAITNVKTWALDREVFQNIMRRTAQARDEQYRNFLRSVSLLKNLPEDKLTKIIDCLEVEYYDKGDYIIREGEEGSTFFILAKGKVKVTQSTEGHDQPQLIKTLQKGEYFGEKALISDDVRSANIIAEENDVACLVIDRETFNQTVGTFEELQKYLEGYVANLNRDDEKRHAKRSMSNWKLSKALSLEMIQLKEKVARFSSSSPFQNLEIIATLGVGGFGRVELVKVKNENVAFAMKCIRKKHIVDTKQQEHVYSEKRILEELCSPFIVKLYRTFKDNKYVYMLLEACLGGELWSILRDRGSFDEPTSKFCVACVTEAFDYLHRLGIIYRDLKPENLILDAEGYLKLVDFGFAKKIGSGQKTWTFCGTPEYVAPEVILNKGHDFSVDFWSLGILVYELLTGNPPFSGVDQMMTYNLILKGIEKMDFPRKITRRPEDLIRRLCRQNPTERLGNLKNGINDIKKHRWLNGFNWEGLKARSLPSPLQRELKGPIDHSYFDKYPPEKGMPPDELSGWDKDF
The experiment in a line: Competitive binding affinity to PRKG2 (unknown origin) at 10 uM in presence of ATP relative to control.

Assay [8] deals with Phosphatidylinositol 4-phosphate 5-kinase type-1 alpha (Homo sapiens) (UniProt Q99755). The experiment in a line: Competitive binding affinity to PIP5K1A (unknown origin) at 10 uM in presence of ATP relative to control.
Sequence of Phosphatidylinositol 4-phosphate 5-kinase type-1 alpha (Homo sapiens) (Q99755 whole entry): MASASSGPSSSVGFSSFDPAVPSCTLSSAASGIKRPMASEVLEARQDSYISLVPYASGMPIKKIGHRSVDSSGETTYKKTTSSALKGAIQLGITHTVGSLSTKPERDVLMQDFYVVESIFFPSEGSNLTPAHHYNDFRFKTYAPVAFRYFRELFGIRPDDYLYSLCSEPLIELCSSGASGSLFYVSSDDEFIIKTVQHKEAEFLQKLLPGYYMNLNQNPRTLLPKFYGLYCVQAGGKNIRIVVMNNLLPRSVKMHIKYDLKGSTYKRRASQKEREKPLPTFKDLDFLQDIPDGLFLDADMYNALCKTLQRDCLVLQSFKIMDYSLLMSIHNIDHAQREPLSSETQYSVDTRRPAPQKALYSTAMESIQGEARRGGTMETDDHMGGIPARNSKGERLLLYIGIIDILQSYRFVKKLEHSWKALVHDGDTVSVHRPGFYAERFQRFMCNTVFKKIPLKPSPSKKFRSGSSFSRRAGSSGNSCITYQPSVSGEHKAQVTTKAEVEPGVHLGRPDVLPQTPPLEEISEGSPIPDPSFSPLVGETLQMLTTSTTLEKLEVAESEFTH

Structures are written as SMILES.

Sequence of Serine/threonine-protein kinase 24 (Homo sapiens) (Q9Y6E0 whole entry, looked up): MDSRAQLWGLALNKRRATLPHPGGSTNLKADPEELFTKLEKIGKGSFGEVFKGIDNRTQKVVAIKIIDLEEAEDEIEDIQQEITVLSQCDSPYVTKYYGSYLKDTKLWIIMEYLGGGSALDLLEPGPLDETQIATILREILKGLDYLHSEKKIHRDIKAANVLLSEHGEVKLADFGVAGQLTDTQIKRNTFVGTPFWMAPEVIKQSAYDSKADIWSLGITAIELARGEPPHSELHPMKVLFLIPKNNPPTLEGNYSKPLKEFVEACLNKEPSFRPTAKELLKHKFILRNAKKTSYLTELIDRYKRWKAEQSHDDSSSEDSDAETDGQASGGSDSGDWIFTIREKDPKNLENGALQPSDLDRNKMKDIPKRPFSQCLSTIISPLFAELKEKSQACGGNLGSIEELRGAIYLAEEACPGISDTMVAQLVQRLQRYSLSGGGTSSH

Take `O[C@H]1CC[C@H](Nc2nccc(-n3ccc4ccccc43)n2)CC1`: the inhibition (commonly the change of the read-out against control, counted positive when it falls) is 83% in [1]; under 50% in [2]; under 50% in [3]; 74% in assay [4]; under 50% in the assay listed under Homo sapiens; under 50% in assay [5]. In addition, the inhibition in [6], in assay [7] and in [8] was under 50% in each case.
With `O[C@H]1CC[C@H](Nc2nccc(-n3nnc4ccccc43)n2)CC1`, the inhibition is 78% in [1]; under 50% in [2]; 74% in assay [3]; 78% in [4]; under 50% in the assay filed under Homo sapiens; under 50% in assay [5]. In addition, the inhibition in [6] is under 50%; in [7], under 50%; in assay [8], 94%.
Consider `O[C@H]1CC[C@H](Nc2nccc(-n3ncc4ccccc43)n2)CC1`, for which the inhibition is 78% in assay [1]; under 50% in assay [2]; 80% in assay [3]; 77% in assay [4]; under 50% in the assay listed under Homo sapiens; under 50% in assay [5]. In addition, the inhibition is under 50% in assay [6], under 50% in assay [7] and 88% in [8].
On to `O[C@H]1CC[C@H](Nc2nccc(-c3n[nH]c4ccccc34)n2)CC1`, for which the inhibition was 75% in [2], 96% in [3], under 50% in the assay filed under Homo sapiens and under 50% in assay [7].

(Values after ChEMBL document CHEMBL2424622, “Development of amino-pyrimidine inhibitors of c-Jun N-terminal kinase (JNK): kinase profiling guided optimization of a 1,2,3-benzotriazole lead” (Bioorg Med Chem Lett, 2013).)
